A short description of series [1]: Oral bioavailability in dog. In kind it is ADME, organism-based, Canis lupus familiaris. Particulars: in vivo.
The subject of series [2] is Mus musculus. The experiment in a line: In-vivo binding affinity to GlyT1 in mouse assessed as target occupancy in forebrains dosed intraperitoneally using [3H]N-methyl-SSR504734 as radioligand after 1 hr by liquid scintillation counting method. The format is functional. The settings on record: ip. The gist of the method: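 Mice dosed i.p. at several doses; forebrain homogenates then tested ex vivo for binding of a GlyT1 radioligand to give target occupancy, with ED50 for 50% occupancy estimated across the dose range.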

A short description of series [3]: Oral bioavailability in Sprague-Dawley rat at measured after 8 to 24 hrs by LC-MS/MS method. The settings on record: in vivo. The format is ADME, organism-based.
Series [4] in a line: Efflux ratio in MDCK2-MDR1 cells at 1 uM incubated fro 1 hr by LC-MS/MS method. Particulars: dog, MDCK-MDR1. In kind it is ADME, cell-based, Canis lupus familiaris.
The target of series [5] is T1, Sodium- and chloride-dependent glycine transporter 1 (Homo sapiens, UniProt P48067).
T1 sequence (P48067 whole entry): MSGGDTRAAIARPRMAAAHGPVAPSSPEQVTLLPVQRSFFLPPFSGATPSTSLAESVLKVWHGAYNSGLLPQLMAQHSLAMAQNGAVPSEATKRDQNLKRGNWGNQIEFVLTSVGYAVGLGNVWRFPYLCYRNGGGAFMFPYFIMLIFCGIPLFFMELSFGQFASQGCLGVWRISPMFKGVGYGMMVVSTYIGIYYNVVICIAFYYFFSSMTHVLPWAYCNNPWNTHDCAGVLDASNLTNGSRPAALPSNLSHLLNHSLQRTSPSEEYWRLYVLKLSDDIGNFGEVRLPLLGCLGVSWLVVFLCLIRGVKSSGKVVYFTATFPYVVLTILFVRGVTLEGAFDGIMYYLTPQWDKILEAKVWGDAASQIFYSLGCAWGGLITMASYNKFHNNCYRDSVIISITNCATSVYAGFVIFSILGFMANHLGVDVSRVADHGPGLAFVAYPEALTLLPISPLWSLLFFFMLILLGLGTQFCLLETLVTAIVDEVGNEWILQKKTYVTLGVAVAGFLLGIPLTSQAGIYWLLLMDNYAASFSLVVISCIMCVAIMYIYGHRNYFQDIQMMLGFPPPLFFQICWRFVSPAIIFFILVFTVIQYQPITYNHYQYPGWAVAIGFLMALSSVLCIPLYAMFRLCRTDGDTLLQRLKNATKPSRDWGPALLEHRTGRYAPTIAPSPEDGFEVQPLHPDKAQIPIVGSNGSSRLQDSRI
Nature of the series: Displacement of [3H]N-Methyl-SSR504734 from human GlyT1c expressed in cell membranes incubated for 1 hr by liquid scintillation spectrometry. In general terms: Loss of bound radioactivity is the signal in a displacement assay; it reports binding, not function.

Series [6] is described as follows: Permeability in MDCK2-MDR1 cells at 1 uM incubated fro 1 hr by LC-MS/MS method. The format is ADME, cell-based, Canis lupus familiaris. Particulars: dog, MDCK-MDR1; read-out: permeability.
Series [7] is described as follows: fCmax in Sprague-Dawley rat brain at 2 mg/kg, ip measured after 8 to 24 hrs by LC-MS/MS method. In kind it is ADME, organism-based. The settings on record: in vivo.
Series [8] can be described thus: Solubility in water. In kind it is physicochemical.
For series [9], the target named is T2, Sodium- and chloride-dependent glycine transporter 1 (Homo sapiens) (UniProt P48067).
T2 sequence (whole entry): T1 sequence (P48067 whole entry)
The experiment in a line: Non-competitive inhibition of GlyT1c (unknown origin) expressed in Xenopus laevis oocytes clamped at -60 mV assessed as reduction in glycine-induced membrane currents at 300 nM pre-treated with glycine for 1 min followed by compound dosing for 3 mins by two-electrode voltage clamp assay. The format is cell-based. The gist of the method:
(§1)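 Oocytes expressing GlyT1c were stimulated with 10 µM or 3000 µM glycine to evoke transporter current. Compound at 300 nM was added to the glycine solution, and % inhibition of the current was calculated. Mode of inhibition was judged by comparing inhibition at the two glycine levels. Data are mean ± SD, N>4 oocytes.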
In general terms: Two-electrode voltage clamp holds a large cell at a set potential and records current.

Series [10] deals with T2, Sodium- and chloride-dependent glycine transporter 1 (Homo sapiens). Nature of the series: Inhibition of GlyT1c (unknown origin) expressed in Xenopus laevis oocytes clamped at -60 mV assessed as reduction in 3000 uM glycine-induced membrane currents at 300 nM pre-treated with glycine for 1 min followed by compound dosing for 3 mins by two-electrode voltage clamp assay. In kind it is cell-based. The gist of the method:
as §1

For series [11] the target is unchanged. The experiment in a line: Inhibition of GlyT1c (unknown origin) expressed in Xenopus laevis oocytes clamped at -60 mV assessed as reduction in 10 uM glycine-induced membrane currents at 300 nM pre-treated with glycine for 1 min followed by compound dosing for 3 mins by two-electrode voltage clamp assay. In kind it is cell-based. The gist of the method: as §1

The subject of series [12] is Mus musculus. The experiment in a line: Reversal of L687,414-induced hyperlocomotion in mouse at 0.3 to 3 mg/kg, ip dosed 120 mins before test followed by L687,414 dosing for 15 mins before test and measured after 60 mins by Wilcoxon-Mann-Whitney test. In kind it is functional. The gist of the method: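 Non-habituated mice received test agent (0.3, 1.0, 3.0 mg/kg) or vehicle i.p. 120 min before test, then 50 mg/kg L-687,414 or vehicle i.p. 15 min before test; locomotor activity recorded for 60 min; n=8 mice per group, mean ± SEM; Mann-Whitney and Dunn's multiple comparisons tests.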

The nature of series [13]: Clearance in human liver microsomes at 0.5 uM incubated up to 30 mins in presence of NADPH by LC-MS/MS method. In kind it is ADME, microsome. The settings on record: read-out: CLH.
Series [14] has as its target Voltage-gated inwardly rectifying potassium channel KCNH2 (Homo sapiens, UniProt Q12809). The experiment in a line: Inhibition of human ERG.
A short description of series [15]: Clearance in rat liver microsomes at 0.5 uM incubated up to 30 mins in presence of NADPH by LC-MS/MS method. The format is ADME, microsome. Particulars: read-out: CLH. On the technique in general: Liver microsomes are vesicles of endoplasmic reticulum, rich in cytochrome P450 enzymes.
The nature of series [16]: Drug level in Sprague-Dawley rat brain at 0.2 mg/kg, ip measured after 8 to 24 hrs by LC-MS/MS method. In kind it is ADME, organism-based. Particulars: in vivo, read-out: Drug uptake.

The term bioavailability denotes dose-corrected exposure relative to a reference, in per cent. A low value points to poor availability. Usually ED50 stands for the dose at which the effect has come halfway, by size or by number of responders. One may read the efflux ratio as the permeability from basolateral to apical divided by that in the opposite direction, in the common usage. By Ki is commonly meant a dissociation constant, usually derived from enzyme kinetics or from competition with a known ligand. As usually defined, the solubility is the concentration that dissolves in the medium under given conditions. One may read the inhibition as how much of the control response was suppressed. By IC50 is commonly meant the concentration that gives 50% inhibition. Low readings indicate greater potency in that assay, high ones weaker potency in that assay.

Each structure is given as a SMILES string. Activity calls are given as the source filed them. The calls are words filed in the database; no cut-off is given here.

Voltage-gated inwardly rectifying potassium channel KCNH2, sequence (Q12809 whole entry): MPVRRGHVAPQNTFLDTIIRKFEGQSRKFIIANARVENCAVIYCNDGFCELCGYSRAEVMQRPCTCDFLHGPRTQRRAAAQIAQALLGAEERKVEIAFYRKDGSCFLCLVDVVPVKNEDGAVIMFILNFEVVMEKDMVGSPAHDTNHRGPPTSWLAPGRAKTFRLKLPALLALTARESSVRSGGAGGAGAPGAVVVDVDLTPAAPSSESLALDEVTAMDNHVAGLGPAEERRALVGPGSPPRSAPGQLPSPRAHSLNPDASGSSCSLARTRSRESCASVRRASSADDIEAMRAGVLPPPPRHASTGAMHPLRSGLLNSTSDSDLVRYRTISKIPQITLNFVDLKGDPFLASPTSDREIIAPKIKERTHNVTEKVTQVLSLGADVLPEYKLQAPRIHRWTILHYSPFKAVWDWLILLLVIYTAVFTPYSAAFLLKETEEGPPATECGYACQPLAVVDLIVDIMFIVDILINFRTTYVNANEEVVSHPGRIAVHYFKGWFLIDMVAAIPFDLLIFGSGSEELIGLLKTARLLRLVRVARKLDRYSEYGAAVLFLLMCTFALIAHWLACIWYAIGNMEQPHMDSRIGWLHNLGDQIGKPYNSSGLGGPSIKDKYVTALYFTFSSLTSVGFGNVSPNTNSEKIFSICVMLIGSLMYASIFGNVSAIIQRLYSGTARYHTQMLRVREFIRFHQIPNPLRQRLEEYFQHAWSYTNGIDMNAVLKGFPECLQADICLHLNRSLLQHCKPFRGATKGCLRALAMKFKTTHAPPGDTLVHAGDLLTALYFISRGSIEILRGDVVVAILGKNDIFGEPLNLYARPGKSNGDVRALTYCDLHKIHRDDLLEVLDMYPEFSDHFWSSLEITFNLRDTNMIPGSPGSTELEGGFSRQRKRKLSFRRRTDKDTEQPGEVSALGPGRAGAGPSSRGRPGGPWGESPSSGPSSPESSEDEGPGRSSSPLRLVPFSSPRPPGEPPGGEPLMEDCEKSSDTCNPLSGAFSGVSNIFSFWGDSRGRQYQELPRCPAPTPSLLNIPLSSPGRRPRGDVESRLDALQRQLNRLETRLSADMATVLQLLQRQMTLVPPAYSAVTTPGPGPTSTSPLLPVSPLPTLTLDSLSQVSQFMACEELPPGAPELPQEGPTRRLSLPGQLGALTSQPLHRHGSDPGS

As for `Cn1cnc(S(=O)(=O)NCCOc2ccc3c(c2)[C@@H](Cc2ccccc2)[C@@H](N2CCCC2)CC3)c1`, the bioavailability in series [1] came to 49%; in series [3], 29%. Moreover, the ED50 in the series on Mus musculus [2] came out at 1.6 mg/kg. In series [4], the efflux ratio at 1 h, 1 µM was determined as 7.2. Also, in series [5], the Ki was determined as 1.2 nM. The Papp at 1 h, 1 µM in series [6] came out at 17 ×10⁻⁶ cm/s. Further, the fCmax in series [7] is on record as 2 nM. The solubility in series [8] is over 1000 µg/mL.
`C[C@H](Oc1ccc(S(C)(=O)=O)cc1C(=O)N1CCN(c2ncc(C(F)(F)F)cc2F)CC1)C(F)(F)F` [BITOPERTIN]: the inhibition result in [9] is “Active”. For the same molecule, the Ki in series [5] came out at 47 nM. Moreover, the inhibition in series [10] came out at 95%; in [11], 67%.
Consider `Cn1cnc(S(=O)(=O)NCc2ccc3c(c2)[C@@H](Cc2ccccc2)[C@@H](N2CCC2)CC3)c1` (relative stereo), for which the bioavailability came out at 75% in [1] and 51% in series [3]. Besides, the ED50 in the series with Mus musculus [2] amounted to 1.8 mg/kg. In [5], this molecule registered a Ki of 3 nM.
As to `Cn1cnc(S(=O)(=O)NCCOc2ccc3c(c2)[C@@H](Cc2ccccc2)[C@@H](N2CCC2)CC3)c1`, the ED50 in the series on Mus musculus [12] came out at 0.8 mg/kg; in the series on Mus musculus [2], 1.4 mg/kg. Besides, the inhibition result in the series with Mus musculus [12] is “Dose-dependent effect”; in series [10], 39%; in series [11] it was 97%. Also, the microsomal CLint at 0.5 µM in [13] was 10 µL/min/mg; in [15], 55 µL/min/mg. For the same molecule, the results for the bioavailability in series [1] and in [3] were 75% and 17%, respectively. Besides, the efflux ratio at 1 h, 1 µM in series [4] is 12. In series [14], this molecule gave an IC50 of 15000 nM. This molecule also yielded a Ki in series [5] of 0.8 nM. In [6], the Papp at 1 h, 1 µM is 22 ×10⁻⁶ cm/s. In series [7], the fCmax was 2 nM. In addition, the solubility in series [8] was over 1000 µg/mL.
As to `O=S(=O)(CC1CC1)NC1CN(c2ccc3c(c2)[C@@H](Cc2ccccc2)[C@@H](N2CCC2)CC3)C1`, the microsomal CLint at 0.5 µM is under 23 µL/min/mg in [13] and 85 µL/min/mg in [15]. Also, the ED50 in the series on Mus musculus [2] stood at 0.2 mg/kg. Moreover, the efflux ratio at 1 h, 1 µM in [4] was determined as 1.7. Also, the IC50 in [14] was determined as 4400 nM. Besides, the inhibitory constant (Ki) in series [5] stood at 0.9 nM. In addition, the fCmax in [7] is given as 18.7 nM. Also, the concentration in series [16] came out at 0.9 nM.

For the origin of these results see ChEMBL document CHEMBL4145681, “Discovery of Novel Aminotetralines and Aminochromanes as Selective and Competitive Glycine Transporter 1 (GlyT1) Inhibitors” (J Med Chem, 2018).
